In ChEMBL document CHEMBL2086288, “Synthesis, antimicrobial and cytotoxicity study of 1,3-disubstituted-1H-naphtho[1,2-e][1,3]oxazines” (2012):

What was measured:
Staphylococcus aureus = test: Antibacterial activity against Staphylococcus aureus MTCC 2901 after 24 hrs by tube dilution method; assay type: functional
Bacillus subtilis = test: Antibacterial activity against Bacillus subtilis MTCC 2063 after 24 hrs by tube dilution method; assay type: functional
Escherichia coli = test: Antibacterial activity against Escherichia coli MTCC 1652 after 24 hrs by tube dilution method; assay type: functional
Candida albicans = test: Antifungal activity against Candida albicans MTCC 227 after 48 hrs by tube dilution method; assay type: functional
Aspergillus niger = test: Antifungal activity against Aspergillus niger MTCC 8184 after 7 days by tube dilution method; assay type: functional
Summary of the method: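 Tube (serial) dilution MIC in Sabouraud dextrose broth I.P., 25 °C for 7 days. Results are recorded as MIC and reported as pMIC in mM.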

MCF7 [1] = test: Growth inhibition of human MCF7 cells at 50 uM after 48 hrs by MTT assay; assay type: functional; conditions: MCF7, 48 h, read-out: GI
Summary of the method: (§1)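 Cells from ECACC are kept in RPMI-1640 with 10% FCS and 1% penicillin at 37 °C in 5% CO2. They are seeded at 3×10^3 cells/well and dosed after 24 h from filter-sterilized DMSO stocks, then treated for 48 h. MTT (2.5 mg/mL in PBS) is added, formazan is dissolved in DMSO, and A570 is read. Viability is given as % of untreated.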

MCF7 [2] = test: Growth inhibition of human MCF7 cells at 10 uM after 48 hrs by MTT assay; assay type: functional; conditions: MCF7, 48 h, read-out: GI; summary of the method: as §1
A549 [3] = test: Growth inhibition of human A549 cells at 50 uM after 48 hrs by MTT assay; assay type: functional; conditions: A549, 48 h, read-out: GI; summary of the method: as §1
A549 [4] = test: Growth inhibition of human A549 cells at 10 uM after 48 hrs by MTT assay; assay type: functional; conditions: A549, 48 h, read-out: GI; summary of the method: as §1
HCT-116 [5] = test: Growth inhibition of human HCT116 cells at 50 uM after 48 hrs by MTT assay; assay type: functional; conditions: HCT-116, 48 h, read-out: GI; summary of the method: as §1
HCT-116 [6] = test: Growth inhibition of human HCT116 cells at 10 uM after 48 hrs by MTT assay; assay type: functional; conditions: HCT-116, 48 h, read-out: GI; summary of the method: as §1
PC-3 [7] = test: Growth inhibition of human PC3 cells at 50 uM after 48 hrs by MTT assay; assay type: functional; conditions: PC-3, 48 h, read-out: GI; summary of the method: as §1
PC-3 [8] = test: Growth inhibition of human PC3 cells at 10 uM after 48 hrs by MTT assay; assay type: functional; conditions: PC-3, 48 h, read-out: GI; summary of the method: as §1
MCF7 [9] = test: Growth inhibition of human MCF7 cells after 48 hrs by MTT assay; assay type: functional, cell-based; summary of the method: as §1
A549 [10] = test: Growth inhibition of human A549 cells after 48 hrs by MTT assay; assay type: functional, cell-based; summary of the method: as §1
HCT-116 [11] = test: Growth inhibition of human HCT116 cells after 48 hrs by MTT assay; assay type: functional, cell-based; summary of the method: as §1
MCF7 [12] = test: Growth inhibition of human MCF7 cells at 1 uM after 48 hrs by MTT assay; assay type: functional; conditions: MCF7, 48 h, read-out: GI; summary of the method: as §1
A549 [13] = test: Growth inhibition of human A549 cells at 1 uM after 48 hrs by MTT assay; assay type: functional; conditions: A549, 48 h, read-out: GI; summary of the method: as §1
PC-3 [14] = test: Growth inhibition of human PC3 cells at 1 uM after 48 hrs by MTT assay; assay type: functional; conditions: PC-3, 48 h, read-out: GI; summary of the method: as §1
A549 [15] = test: Growth inhibition of human A549 cells at 20 uM after 48 hrs by MTT assay; assay type: functional; conditions: A549, 48 h, read-out: GI
Summary of the method: (§2)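 Cells from ECACC, grown in RPMI-1640 with 10% FCS and 1% penicillin, 37 °C, 5% CO2. Seeded at 3×10^3 cells/well in 100 µL medium. Compounds added 24 h later from filter-sterilized DMSO stocks. MTT (2.5 mg/mL in PBS, 20 µL) added, then at least 4 h incubation. Formazan dissolved in DMSO after 48 h treatment, absorbance read at 570 nm. Results given as % viable cells versus untreated.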

HCT-116 [16] = test: Growth inhibition of human HCT116 cells at 20 uM after 48 hrs by MTT assay; assay type: functional; conditions: HCT-116, 48 h, read-out: GI; summary of the method: as §2

| Structure (SMILES) | -logMIC (Staphylococcus aureus) | -logMIC (Bacillus subtilis) | -logMIC (Escherichia coli) | -logMIC (Candida albicans) | -logMIC (Aspergillus niger) | inhibition of growth at 50 µM (MCF7 [1]) [%] | inhibition of growth at 10 µM (MCF7 [2]) [%] | inhibition of growth at 50 µM (A549 [3]) [%] | inhibition of growth at 10 µM (A549 [4]) [%] | inhibition of growth at 50 µM (HCT-116 [5]) [%] | inhibition of growth at 10 µM (HCT-116 [6]) [%] | inhibition of growth at 50 µM (PC-3 [7]) [%] | inhibition of growth at 10 µM (PC-3 [8]) [%] | growth inhibition (GI) (MCF7 [9]) | growth inhibition (GI) (A549 [10]) | growth inhibition (GI) (HCT-116 [11]) | also measured |
| --- | --- | --- | --- | --- | --- | --- | --- | --- | --- | --- | --- | --- | --- | --- | --- | --- | --- |
| Fc1ccc(C2=NC(c3ccccc3)c3c(ccc4ccccc34)O2)cc1 (stereo not given) | 1.75 | 2.05 | 2.35 | 1.75 | 1.45 | 51 | 29 | 50 | 18 | 56 | 12 | 39 | 14 | Dose-dependent effect | Dose-dependent effect | Dose-dependent effect | – |
| CO[C@@]12[C@H](COC(N)=O)C3=C(C(=O)C(C)=C(N)C3=O)N1C[C@@H]1N[C@@H]12 [MITOMYCIN] | – | – | – | – | – | – | – | – | – | – | – | – | – | – | – | – | inhibition of growth at 1 µM (MCF7 [12]): 82%; inhibition of growth at 1 µM (A549 [13]): 70%; inhibition of growth at 1 µM (PC-3 [14]): 70% |
| Fc1ccc(C2=NC(c3ccc(F)cc3)c3c(ccc4ccccc34)O2)cc1 (stereo not given) | 2.07 | 1.77 | 1.47 | 1.77 | 1.47 | 50 | 36 | 50 | 20 | 51 | 5 | 29 | 22 | Dose-dependent effect | Dose-dependent effect | Dose-dependent effect | – |
| O=c1[nH]cc(F)c(=O)[nH]1 [FLUOROURACIL] | – | – | – | – | – | – | – | – | – | – | – | – | – | – | – | – | inhibition of growth at 20 µM (A549 [15]): 79%; inhibition of growth at 20 µM (HCT-116 [16]): 78% |
| Cc1ccc(C2N=C(c3ccc(Br)cc3)Oc3ccc4ccccc4c32)cc1 (stereo not given) | 1.83 | 1.83 | 1.83 | 1.83 | 1.53 | 33 | 26 | 32 | 13 | 10 | 2 | 2 | 0 | – | – | – | – |
